The results in this text go back to the array DNA melting data of Ke et al. (doi:10.1101/2024.01.08.574731).

The nature of data set [1]: folding enthalpy; higher = less favourable; fluorescence melt of hairpins on a sequencing array, two-state fit. Particulars: sodium 0.088 M. The essentials:
(§1)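 With Cy3 and quencher oligos annealed, library hairpins on a sequenced MiSeq flow cell were imaged for Cy3 fluorescence in 50 mM Na-HEPES pH 8.0, 25 mM NaCl, in 2.5 °C steps up to 60 °C. Melting temperature and folding enthalpy were derived from bootstrapped two-state fits of signals normalised to pre-quench Cy3 and to control constructs. Four replicates were combined by inverse variance, with fitted temperatures raised by 9.35 °C to match UV melts.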

A short description of data set [2]: melting temperature; fluorescence melt of hairpins on a sequencing array, two-state fit, raised by 9.35 °C to match UV melts. To be noted: sodium 0.088 M. In outline: as §1

GATCTAGAGTAGATC ((((((...)))))): the folding enthalpy in data set [1] is -28.1 kcal/mol. The Tm in data set [2] is 34.8 °C.
With GATCTAGAGTTAGATC ((((((....)))))), the folding enthalpy in data set [1] is -24 kcal/mol. For the same sequence, the Tm in data set [2] was determined as 37.7 °C.
Regarding GATCTAGCACTAGATC ((((((....)))))), in data set [1], the folding enthalpy was -43.9 kcal/mol. For the same sequence, the Tm in data set [2] was 47.1 °C.
For GATCTAGCAGTAGATC ((((((....)))))), the folding enthalpy in data set [1] is -31.2 kcal/mol. The Tm in data set [2] is 43.2 °C.
As to GATCTAGCTATAGATC ((((((....)))))), the folding enthalpy in data set [1] was -40.2 kcal/mol. Besides, the Tm in data set [2] turned out to be 47.7 °C.
In the case of GATCTAGGCCTAGATC ((((((....)))))), in data set [1], the folding enthalpy is -56 kcal/mol. For the same sequence, the Tm in data set [2] turned out to be 52.4 °C.
Turning to GATCTAGTCATAGATC ((((((....)))))), the folding enthalpy in data set [1] is -38.4 kcal/mol. Also, in data set [2], the Tm is 50 °C.
On to GATCTAGTGATAGATC ((((((....)))))), for which the folding enthalpy in data set [1] was -34.5 kcal/mol. Besides, in data set [2], the Tm is 45.7 °C.
The like results for GATCTAGTTGTAGATC ((((((....)))))) were, in that order, -28.2 kcal/mol and 41.2 °C.
GATCTATAAATAGATC ((((((....)))))): the folding enthalpy in data set [1] was -35.4 kcal/mol. The Tm in data set [2] came to 39.9 °C.
In the case of GATCTATAGCTAGATC ((((((....)))))), in data set [1], the folding enthalpy was -28.7 kcal/mol. In addition, the Tm in data set [2] was 36.5 °C.
As to GATCTATATTTAGATC ((((((....)))))), the folding enthalpy in data set [1] was -34.6 kcal/mol. Further, in data set [2], the Tm was 43.1 °C.
The like results for GATCTATCCGTAGATC ((((((....)))))) were, in that order, -30.1 kcal/mol and 43.1 °C.
On to GATCTATCGCTAGATC ((((((....)))))), for which the folding enthalpy in data set [1] is -15 kcal/mol. Besides, the Tm in data set [2] worked out at 39.8 °C.
As for GATCTATCGGTAGATC ((((((....)))))), in data set [1], the folding enthalpy was -24.7 kcal/mol. Besides, the Tm in data set [2] came to 39.1 °C.
The corresponding values for GATCTATGATAGATC ((((((...)))))) are -25.2 kcal/mol and 37.3 °C.
Consider GATCTATTAATAGATC ((((((....)))))), for which the folding enthalpy in data set [1] was -37.8 kcal/mol. For the same sequence, the Tm in data set [2] turned out to be 45.2 °C.
Take GATCTATTATTAGATC ((((((....)))))): the folding enthalpy in data set [1] was -34.1 kcal/mol. Also, in data set [2], the Tm was found to be 43.2 °C.
For the sequence GATCTATTCTTAGATC ((((((....)))))), the folding enthalpy in data set [1] was -40.9 kcal/mol. Besides, in data set [2], the Tm came to 44.8 °C.
As for GATCTATTGTAGATC ((((((...)))))), in data set [1], the folding enthalpy was -22.8 kcal/mol. In addition, the Tm in data set [2] is 41 °C.
In the case of GATCTATTTGTAGATC ((((((....)))))), the folding enthalpy in data set [1] was -35 kcal/mol. Further, the Tm in data set [2] came out at 45.2 °C.
The corresponding values for GATCTCAACCGAGATC ((((((....)))))) are -45.1 kcal/mol and 51.9 °C.
For GATCTCACAAGAGATC ((((((....)))))), in data set [1], the folding enthalpy is -38.7 kcal/mol. In addition, the Tm in data set [2] stood at 53.7 °C.
As to GATCTCACCGGAGATC ((((((....)))))), in data set [1], the folding enthalpy was -43.9 kcal/mol. Moreover, the Tm in data set [2] came out at 52.2 °C.
For the sequence GATCTCACGGGAGATC ((((((....)))))), the folding enthalpy in data set [1] is -39.3 kcal/mol. The Tm in data set [2] was found to be 51.7 °C.
Consider GATCTCACTAGAGATC ((((((....)))))), for which the folding enthalpy in data set [1] was -40.9 kcal/mol. Also, the Tm in data set [2] worked out at 54.3 °C.
GATCTCACTGAGATC ((((((...)))))): in data set [1], the folding enthalpy was -34 kcal/mol. In addition, the Tm in data set [2] came out at 52.1 °C.
For GATCTCACTGGAGATC ((((((....)))))), the folding enthalpy in data set [1] was -40 kcal/mol. For the same sequence, in data set [2], the Tm amounted to 51.3 °C.
For GATCTCAGACGAGATC ((((((....)))))), in data set [1], the folding enthalpy is -36.9 kcal/mol. In addition, in data set [2], the Tm is 51.2 °C.
The like results for GATCTCAGAGAGATC ((((((...)))))) were, in that order, -36 kcal/mol and 55.4 °C.
For GATCTCAGCCGAGATC ((((((....)))))), in data set [1], the folding enthalpy is -39.6 kcal/mol. Further, the Tm in data set [2] turned out to be 52.6 °C.
The like results for GATCTCAGCGGAGATC ((((((....)))))) were, in that order, -38.3 kcal/mol and 53.7 °C.
Regarding GATCTCAGTAGAGATC ((((((....)))))), in data set [1], the folding enthalpy was -37.4 kcal/mol. Also, the Tm in data set [2] was 54.1 °C.
The corresponding values for GATCTCAGTCGAGATC ((((((....)))))) are -35.1 kcal/mol and 54.1 °C.
GATCTCAGTGGAGATC ((((((....)))))): the folding enthalpy in data set [1] is -40.9 kcal/mol. The Tm in data set [2] was determined as 52.6 °C.
With GATCTCATAAGAGATC ((((((....)))))), the folding enthalpy in data set [1] was -38.7 kcal/mol. The Tm in data set [2] stood at 52.3 °C.
Turning to GATCTCATATGAGATC ((((((....)))))), in data set [1], the folding enthalpy was -43.8 kcal/mol. Further, the Tm in data set [2] came out at 54.2 °C.
On to GATCTCATGAGAGATC ((((((....)))))), for which the folding enthalpy in data set [1] was -32 kcal/mol. Besides, the Tm in data set [2] came out at 54.2 °C.
